Experimental data collected from several papers.
Lines come from different studies, so protocols differ.
Target: Serine/threonine-protein kinase SIK2 (SIK2, Homo sapiens, UniProt Q9H0K1)

`O=C(NCc1ncc(C(F)(F)F)cc1Cl)c1ccc2c(c1)C1(CCS(=O)(=O)CC1)[C@H](C1CC1)N2S(=O)(=O)c1ccc(F)cc1` has a remaining binding of 96% (cell-free assay; competition with immobilised ligand; 1 µM).
With `Cn1cc(-c2cccc(N3CCc4c(sc5c4CC(C)(C)C5)C3=O)c2CO)cc(Nc2ccncn2)c1=O` the inhibition was 4% (enzyme activity; inhibitor; 1 µM).
With `COc1ncccc1-c1cnn2ccc(N3CCN(C(=O)OC(C)C)CC3)nc12` the remaining binding was 50% (binding; competition with immobilised ligand; 1 µM).
`CC(C)(C)c1cc(C=C(C#N)C#N)cc(Br)c1O` has a remaining activity of 115% (enzyme activity; inhibitor; 0.5 µM).
The remaining binding of `Cc1nn(C)cc1-c1nc2c(N3CCN(Cc4ccc(Cl)cc4)CC3)c(Cl)cnc2[nH]1` is reported as 36% (binding; competition with immobilised ligand; 1 µM).
`Cn1cc(-c2cc(F)cc(N3CCn4c(cc5c4CCCC5)C3=O)c2CO)cc(Nc2ccc(N3CCN(C4COC4)CC3)cn2)c1=O` gave an inhibition of 13% (enzyme activity; inhibitor; 0.1 µM).
`O=c1[nH]c2ccccc2n1C1CCN(Cc2ccc(-c3[nH]c4cc5ncnc5cc4nc3-c3ccccc3)cc2)CC1` has a remaining signal of 114% (cell-free assay; 0.5 µM).
`Cn1cncc1[C@](O)(COc1ccc(C#N)cc1-c1ccc(OC(F)(F)F)cc1)c1ccc(C#N)cc1` has a remaining binding of 95% (cell-free assay; competition with immobilised ligand; 1 µM).
